Assay results taken from ChEMBL document CHEMBL3596194, “Design, synthesis and biological evaluation of bivalent benzoxazolone and benzothiazolone ligands as potential anti-inflammatory/analgesic agents” (Bioorg Med Chem, 2015).
Active and inactive are the calls of the source. The calls are words filed in the database; no cut-off is given here.

Test system: not listed separately
Experiment: Antiinflammatory activity in human SW1353 cells assessed as inhibition of PMA-induced NF-kappaB activity incubated for 30 mins prior to PMA challenge measured after 8 hrs by luciferase reporter gene assay
Type: cell-based
Details: not given
Procedure, shortened: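 SW1353 cells in DMEM/F12 with 10% FBS, electroporated with NF-κB luciferase plasmid (160 V, one 70-ms pulse), plated at 1.25 × 10⁵ cells/well. After 24 h, graded compound concentrations added 30 min before PMA 70 ng/mL, then 8 h incubation. Luciferase read-out, % inhibition versus vehicle, IC50 from dose curves. Sp-1 reporter served as nonspecific control.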
With `O=c1oc2ccccc2n1CCCCCCN1CCN(CCCCn2c(=O)oc3ccccc32)CC1` the IC50 was 1.24 µM. Work on `O=c1oc2ccccc2n1CCCCCCN1CCN(CCn2c(=O)oc3ccccc32)CC1` yielded an IC50 of 3.07 µM. Compound `O=c1sc2ccccc2n1CCCCCCN1CCN(CCCn2c(=O)sc3ccccc32)CC1` has an IC50 of 2.4 µM. Compound `O=c1oc2ccccc2n1CCCCCCN1CCN(CCCCCn2c(=O)oc3ccccc32)CC1` has an IC50 of 1.4 µM. `O=c1sc2ccccc2n1CCCCCN1CCN(CCCn2c(=O)sc3ccccc32)CC1` gave an IC50 of 1.46 µM. In the case of `C=C1C(=O)O[C@@H]2[C@H]3O[C@]3(C)CC/C=C(\C)CC[C@@H]12`, the IC50 is reported as 2.57 µM.

Test system: SW1353
Experiment: Antiinflammatory activity in human SW1353 cells assessed as inhibition of PMA-induced NF-kappaB activity up to 25 ug/ml incubated for 30 mins prior to PMA challenge measured after 8 hrs by luciferase reporter gene assay
Type: cell-based
Details: not given
Procedure, shortened: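 SW1353 chondrosarcoma cells grown in DMEM/F12 with 10% FBS at 37 °C, 5% CO2. Cells electroporated with an NF-κB luciferase plasmid (50 μg/mL, 160 V, one 70-ms pulse) and plated at 1.25 × 10⁵ cells/well. After 24 h, compound was added 30 min before PMA (70 ng/mL), then 8 h incubation. Luciferase read-out as % inhibition vs vehicle; IC50 from dose curves. Sp-1 served as a counter-screen.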
In the case of `O=c1oc2ccccc2n1CCCCCCN1CCN(CCCn2c(=O)oc3ccccc32)CC1`, the inhibition is reported as “inactive”. For `O=c1oc2ccccc2n1CCCCCN1CCN(CCCn2c(=O)oc3ccccc32)CC1`, the inhibition was “inactive”. With `O=c1oc2ccccc2n1CCCCCCN1CCN(CCCCCCn2c(=O)oc3ccccc32)CC1` the inhibition was “inactive”.

Test system: not listed separately
Experiment: Cytotoxicity against pig LLC-PK11 cells up to 25 ug/ml after 48 hrs by neutral red assay relative to control
Type: cell-based, Sus scrofa
Details: llc-pk11, 48 h
Procedure, shortened: (§1)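 Cells grown in RPMI-1640 with 10% bovine calf serum and amikacin at 37 °C, 5% CO2. Seeded at 25,000 cells/well and grown 24 h, then exposed 48 h to samples diluted in serum-free medium. Viability by Neutral Red; % decrease vs vehicle; IC50 from dose curves. Triplicate runs, mean reported; doxorubicin as positive control.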
With `O=c1oc2ccccc2n1CCCCCCN1CCN(CCCn2c(=O)oc3ccccc32)CC1` the Activity was “Non-toxic”. For `O=c1oc2ccccc2n1CCCCCCN1CCN(CCCCn2c(=O)oc3ccccc32)CC1`, the Activity was “Non-toxic”. With `O=c1oc2ccccc2n1CCCCCN1CCN(CCn2c(=O)oc3ccccc32)CC1` the Activity was “Non-toxic”. For `O=c1oc2ccccc2n1CCCCCCN1CCN(CCn2c(=O)oc3ccccc32)CC1`, the Activity was “Non-toxic”. With `O=c1sc2ccccc2n1CCCCCCN1CCN(CCCn2c(=O)sc3ccccc32)CC1` the Activity was “Non-toxic”. With `O=c1oc2ccccc2n1CCCCCCN1CCN(CCCCCn2c(=O)oc3ccccc32)CC1` the Activity was “Non-toxic”. For `O=c1sc2ccccc2n1CCCCCN1CCN(CCCn2c(=O)sc3ccccc32)CC1`, the Activity was “Non-toxic”. In the case of `O=c1oc2ccccc2n1CCCCCN1CCN(CCCn2c(=O)oc3ccccc32)CC1`, the Activity is reported as “Non-toxic”. With `O=c1oc2ccccc2n1CCCCCCN1CCN(CCCCCCn2c(=O)oc3ccccc32)CC1` the Activity was “Non-toxic”.

Test system: Vero
Experiment: Cytotoxicity against African green monkey Vero cells up to 25 ug/ml after 48 hrs by neutral red assay relative to control
Type: cell-based
Details: chlorocebus sabaeus
Procedure, shortened: as §1
For `O=c1oc2ccccc2n1CCCCCCN1CCN(CCCn2c(=O)oc3ccccc32)CC1`, the Activity was “Non-toxic”. With `O=c1oc2ccccc2n1CCCCCCN1CCN(CCCCn2c(=O)oc3ccccc32)CC1` the Activity was “Non-toxic”. In the case of `O=c1oc2ccccc2n1CCCCCN1CCN(CCn2c(=O)oc3ccccc32)CC1`, the Activity is reported as “Non-toxic”. With `O=c1oc2ccccc2n1CCCCCCN1CCN(CCn2c(=O)oc3ccccc32)CC1` the Activity was “Non-toxic”. For `O=c1sc2ccccc2n1CCCCCCN1CCN(CCCn2c(=O)sc3ccccc32)CC1`, the Activity was “Non-toxic”. With `O=c1oc2ccccc2n1CCCCCCN1CCN(CCCCCn2c(=O)oc3ccccc32)CC1` the Activity was “Non-toxic”. With `O=c1sc2ccccc2n1CCCCCN1CCN(CCCn2c(=O)sc3ccccc32)CC1` the Activity was “Non-toxic”. For `O=c1oc2ccccc2n1CCCCCN1CCN(CCCn2c(=O)oc3ccccc32)CC1`, the Activity was “Non-toxic”. For `O=c1oc2ccccc2n1CCCCCCN1CCN(CCCCCCn2c(=O)oc3ccccc32)CC1`, the Activity was “Non-toxic”.

Test system: SK-OV-3
Experiment: Cytotoxicity against human SKOV3 cells up to 25 ug/ml after 48 hrs by neutral red assay relative to control
Type: cell-based
Details: sk-ov-3, 48 h
Procedure, shortened: as §1
In the case of `O=c1oc2ccccc2n1CCCCCCN1CCN(CCCn2c(=O)oc3ccccc32)CC1`, the Activity is reported as “Non-toxic”. In the case of `O=c1oc2ccccc2n1CCCCCCN1CCN(CCCCn2c(=O)oc3ccccc32)CC1`, the Activity is reported as “Non-toxic”. In the case of `O=c1oc2ccccc2n1CCCCCN1CCN(CCn2c(=O)oc3ccccc32)CC1`, the Activity is reported as “Non-toxic”. With `O=c1oc2ccccc2n1CCCCCCN1CCN(CCn2c(=O)oc3ccccc32)CC1` the Activity was “Non-toxic”. With `O=c1sc2ccccc2n1CCCCCCN1CCN(CCCn2c(=O)sc3ccccc32)CC1` the Activity was “Non-toxic”. For `O=c1oc2ccccc2n1CCCCCCN1CCN(CCCCCn2c(=O)oc3ccccc32)CC1`, the Activity was “Non-toxic”. With `O=c1sc2ccccc2n1CCCCCN1CCN(CCCn2c(=O)sc3ccccc32)CC1` the Activity was “Non-toxic”. With `O=c1oc2ccccc2n1CCCCCN1CCN(CCCn2c(=O)oc3ccccc32)CC1` the Activity was “Non-toxic”. For `O=c1oc2ccccc2n1CCCCCCN1CCN(CCCCCCn2c(=O)oc3ccccc32)CC1`, the Activity was “Non-toxic”.

Test system: BT-549
Experiment: Cytotoxicity against human BT549 cells after 48 hrs by neutral red assay relative to control
Type: cell-based
Details: BT-549, 48 h
Procedure, shortened: (§2)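 Cells grown in RPMI-1640 with 10% bovine calf serum and amikacin at 37°C, 5% CO₂. Seeded 25,000 cells/well, grown 24 h, then exposed to compounds diluted in serum-free medium for 48 h. Viability by Neutral Red uptake, % decrease versus vehicle control. IC50 from dose curves, triplicate means. Doxorubicin positive control.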
Compound `O=c1sc2ccccc2n1CCCCCCN1CCN(CCCn2c(=O)sc3ccccc32)CC1` has an IC50 of 25 µM. Work on `O=c1oc2ccccc2n1CCCCCCN1CCN(CCCCCn2c(=O)oc3ccccc32)CC1` yielded an IC50 of 22.5 µM. Work on `O=c1sc2ccccc2n1CCCCCN1CCN(CCCn2c(=O)sc3ccccc32)CC1` yielded an IC50 of 14 µM. With `O=c1oc2ccccc2n1CCCCCCN1CCN(CCCCCCn2c(=O)oc3ccccc32)CC1` the IC50 was 18.5 µM.

Test system: BT-549
Experiment: Cytotoxicity against human BT549 cells up to 25 ug/ml after 48 hrs by neutral red assay relative to control
Type: cell-based
Details: bt-549, 48 h
Procedure, shortened: as §1
For `O=c1oc2ccccc2n1CCCCCCN1CCN(CCCn2c(=O)oc3ccccc32)CC1`, the Activity was “Non-toxic”. In the case of `O=c1oc2ccccc2n1CCCCCCN1CCN(CCCCn2c(=O)oc3ccccc32)CC1`, the Activity is reported as “Non-toxic”. With `O=c1oc2ccccc2n1CCCCCN1CCN(CCn2c(=O)oc3ccccc32)CC1` the Activity was “Non-toxic”. With `O=c1oc2ccccc2n1CCCCCCN1CCN(CCn2c(=O)oc3ccccc32)CC1` the Activity was “Non-toxic”. With `O=c1oc2ccccc2n1CCCCCN1CCN(CCCn2c(=O)oc3ccccc32)CC1` the Activity was “Non-toxic”.

Test system: KB
Experiment: Cytotoxicity against human KB cells up to 25 ug/ml after 48 hrs by neutral red assay relative to control
Type: cell-based
Details: not given
Procedure, shortened: as §1
In the case of `O=c1oc2ccccc2n1CCCCCCN1CCN(CCCn2c(=O)oc3ccccc32)CC1`, the Activity is reported as “Non-toxic”. In the case of `O=c1oc2ccccc2n1CCCCCCN1CCN(CCCCn2c(=O)oc3ccccc32)CC1`, the Activity is reported as “Non-toxic”. In the case of `O=c1oc2ccccc2n1CCCCCN1CCN(CCn2c(=O)oc3ccccc32)CC1`, the Activity is reported as “Non-toxic”. For `O=c1oc2ccccc2n1CCCCCCN1CCN(CCn2c(=O)oc3ccccc32)CC1`, the Activity was “Non-toxic”. In the case of `O=c1sc2ccccc2n1CCCCCCN1CCN(CCCn2c(=O)sc3ccccc32)CC1`, the Activity is reported as “Non-toxic”. For `O=c1oc2ccccc2n1CCCCCCN1CCN(CCCCCn2c(=O)oc3ccccc32)CC1`, the Activity was “Non-toxic”. In the case of `O=c1sc2ccccc2n1CCCCCN1CCN(CCCn2c(=O)sc3ccccc32)CC1`, the Activity is reported as “Non-toxic”. With `O=c1oc2ccccc2n1CCCCCN1CCN(CCCn2c(=O)oc3ccccc32)CC1` the Activity was “Non-toxic”. In the case of `O=c1oc2ccccc2n1CCCCCCN1CCN(CCCCCCn2c(=O)oc3ccccc32)CC1`, the Activity is reported as “Non-toxic”.

Test system: SK-MEL
Experiment: Cytotoxicity against human SK-MEL cells after 48 hrs by neutral red assay relative to control
Type: cell-based
Details: not given
Procedure, shortened: as §2
`O=c1sc2ccccc2n1CCCCCCN1CCN(CCCn2c(=O)sc3ccccc32)CC1` showed an IC50 of 12 µM. Work on `O=c1oc2ccccc2n1CCCCCCN1CCN(CCCCCn2c(=O)oc3ccccc32)CC1` yielded an IC50 of 23 µM. With `O=c1sc2ccccc2n1CCCCCN1CCN(CCCn2c(=O)sc3ccccc32)CC1` the IC50 was 16.8 µM. For `O=c1oc2ccccc2n1CCCCCCN1CCN(CCCCCCn2c(=O)oc3ccccc32)CC1`, the IC50 was 21.3 µM.

Test system: SK-MEL
Experiment: Cytotoxicity against human SK-MEL cells up to 25 ug/ml after 48 hrs by neutral red assay relative to control
Type: cell-based
Details: not given
Procedure, shortened: as §1
For `O=c1oc2ccccc2n1CCCCCCN1CCN(CCCn2c(=O)oc3ccccc32)CC1`, the Activity was “Non-toxic”. In the case of `O=c1oc2ccccc2n1CCCCCCN1CCN(CCCCn2c(=O)oc3ccccc32)CC1`, the Activity is reported as “Non-toxic”. In the case of `O=c1oc2ccccc2n1CCCCCN1CCN(CCn2c(=O)oc3ccccc32)CC1`, the Activity is reported as “Non-toxic”. For `O=c1oc2ccccc2n1CCCCCCN1CCN(CCn2c(=O)oc3ccccc32)CC1`, the Activity was “Non-toxic”. For `O=c1oc2ccccc2n1CCCCCN1CCN(CCCn2c(=O)oc3ccccc32)CC1`, the Activity was “Non-toxic”.
